Legend:
Assay type in all cases: in vivo, human
[1] = Phase I safety and tolerability: DLTs, MTD, adverse events
[2] = Plasma pharmacokinetics in patients; settings: for half-life: human, plasma, po
Summary of the method: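 Oral test compound was given as a single dose on day 1 (7-day run-in for terminal half-life), then QD from day 8. PPI cohort: rabeprazole 20 mg days 4-7, co-dosed day 8, intensive sampling day 8. Quantified by LC-MS/MS.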

advanced solid tumors = test: Tumor response by RECIST v1.0 / modified RECIST
[3] = tested on: phospho-AKT (pAKT) (S473) in platelet-rich plasma; test: pAKT
Summary of the method: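 Patients took oral test compound QD on 21/28 or 28/28 schedules. Total AKT and pAKT (S473) were measured by Meso Scale Discovery immunoassay. Results are percent change in pAKT from baseline.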

[4] = All patients in study (n=120), G3
[5] = All patients in study (n=120), ≤G2
[6] = All patients in study (n=120), ≥G4

## Cc1c(CN2CCN(C(=O)[C@H](C)O)CC2)sc2c(N3CCOCC3)nc(-c3cnc(N)nc3)nc12 [apitolisib]
[1]; 30mg 28/28d (n=27), G3
  Decreased appetite, treatment related AE, n (%): 0
  Diarrhea, treatment related AE, n (%): 2 (7%)
  Dry skin, treatment related AE, n (%): 0
  Fatigue, treatment related AE, n (%): 4 (15%)
  Hyperglycemia, treatment related AE, n (%): 1 (4%)
  Liver dysfunction (abnormal LFTs), treatment related AE, n (%): 1 (4%)
  Mucosal inflammation, treatment related AE, n (%): 0
  Nausea, treatment related AE, n (%): 1 (4%)
  Patients with any AE related to apitolisib, n (%): 14 (52%)
  Pneumonitis, treatment related AE, n (%): 1 (4%)
  Pruritus, treatment related AE, n (%): 0
  Rash (maculopapular, pruritic, macular, erythematous, generalized), treatment related AE, n (%): 5 (19%)
  Vomiting, treatment related AE, n (%): 0
[1]; 30mg 28/28d (n=27), ≤G2
  Decreased appetite, treatment related AE, n (%): 13 (48%)
  Diarrhea, treatment related AE, n (%): 16 (59%)
  Dry skin, treatment related AE, n (%): 7 (26%)
  Fatigue, treatment related AE, n (%): 15 (56%)
  Hyperglycemia, treatment related AE, n (%): 0
  Liver dysfunction (abnormal LFTs), treatment related AE, n (%): 1 (4%)
  Mucosal inflammation, treatment related AE, n (%): 3 (11%)
  Nausea, treatment related AE, n (%): 11 (41%)
  Patients with any AE related to apitolisib, n (%): 12 (44%)
  Pneumonitis, treatment related AE, n (%): 3 (11%)
  Pruritus, treatment related AE, n (%): 2 (7%)
  Rash (maculopapular, pruritic, macular, erythematous, generalized), treatment related AE, n (%): 12 (44%)
  Vomiting, treatment related AE, n (%): 5 (19%)
[1]; 30mg 28/28d (n=27), ≥G4
  Decreased appetite, treatment related AE, n (%): 0
  Diarrhea, treatment related AE, n (%): 0
  Dry skin, treatment related AE, n (%): 0
  Fatigue, treatment related AE, n (%): 0
  Hyperglycemia, treatment related AE, n (%): 1 (4%)
  Liver dysfunction (abnormal LFTs), treatment related AE, n (%): 0
  Mucosal inflammation, treatment related AE, n (%): 0
  Nausea, treatment related AE, n (%): 0
  Patients with any AE related to apitolisib, n (%): 1 (4%)
  Pneumonitis, treatment related AE, n (%): 0
  Pruritus, treatment related AE, n (%): 0
  Rash (maculopapular, pruritic, macular, erythematous, generalized), treatment related AE, n (%): 0
  Vomiting, treatment related AE, n (%): 0
[1]; 40 mg 21/28 d, stage 1
  DLTs, Description: G4 fasting hyperglycemia
[1]; 40mg 28/28d (n=51), G3
  Decreased appetite, treatment related AE, n (%): 0
  Diarrhea, treatment related AE, n (%): 5 (10%)
  Dry skin, treatment related AE, n (%): 1 (2%)
  Fatigue, treatment related AE, n (%): 2 (4%)
  Hyperglycemia, treatment related AE, n (%): 9 (18%)
  Liver dysfunction (abnormal LFTs), treatment related AE, n (%): 6 (12%)
  Mucosal inflammation, treatment related AE, n (%): 3 (6%)
  Nausea, treatment related AE, n (%): 1 (2%)
  Patients with any AE related to apitolisib, n (%): 26 (51%)
  Pneumonitis, treatment related AE, n (%): 2 (4%)
  Pruritus, treatment related AE, n (%): 1 (2%)
  Rash (maculopapular, pruritic, macular, erythematous, generalized), treatment related AE, n (%): 7 (14%)
  Vomiting, treatment related AE, n (%): 1 (2%)
[1]; 40mg 28/28d (n=51), ≤G2
  Decreased appetite, treatment related AE, n (%): 11 (22%)
  Diarrhea, treatment related AE, n (%): 23 (45%)
  Dry skin, treatment related AE, n (%): 7 (14%)
  Fatigue, treatment related AE, n (%): 34 (67%)
  Hyperglycemia, treatment related AE, n (%): 5 (10%)
  Liver dysfunction (abnormal LFTs), treatment related AE, n (%): 2 (4%)
  Mucosal inflammation, treatment related AE, n (%): 15 (29%)
  Nausea, treatment related AE, n (%): 22 (43%)
  Patients with any AE related to apitolisib, n (%): 20 (39%)
  Pneumonitis, treatment related AE, n (%): 1 (2%)
  Pruritus, treatment related AE, n (%): 13 (25%)
  Rash (maculopapular, pruritic, macular, erythematous, generalized), treatment related AE, n (%): 20 (39%)
  Vomiting, treatment related AE, n (%): 10 (20%)
[1]; 40mg 28/28d (n=51), ≥G4
  Decreased appetite, treatment related AE, n (%): 0
  Diarrhea, treatment related AE, n (%): 0
  Dry skin, treatment related AE, n (%): 0
  Fatigue, treatment related AE, n (%): 0
  Hyperglycemia, treatment related AE, n (%): 0
  Liver dysfunction (abnormal LFTs), treatment related AE, n (%): 0
  Mucosal inflammation, treatment related AE, n (%): 0
  Nausea, treatment related AE, n (%): 0
  Patients with any AE related to apitolisib, n (%): 5 (10%)
  Pneumonitis, treatment related AE, n (%): 2 (4%)
  Pruritus, treatment related AE, n (%): 0
  Rash (maculopapular, pruritic, macular, erythematous, generalized), treatment related AE, n (%): 0
  Vomiting, treatment related AE, n (%): 0
[1]; 70 mg 21/28 d, stage 1
  DLTs, Description: G3 maculopapular rash and G3 fasting hyperglycemia
[1]; 1 at 50 mg QD 21/28, 3 at 40 mg QD 28/28
  treatment related deaths on study: 4
[1]; 4 patients in stage 2 (2 at 40 mg and 2 at 30 mg QD)
  patients requiring treatment discontinuation for rash: 5.1%
[1]; All doses, stage 1
  DLTs, Description: Hyperglycemia (n=2) Rash
[1]; [4]
  Decreased appetite, treatment related AE, n (%): 0
  Diarrhea, treatment related AE, n (%): 11 (9%)
  Dry skin, treatment related AE, n (%): 1 (1%)
  Fatigue, treatment related AE, n (%): 7 (6%)
  Hyperglycemia, treatment related AE, n (%): 18 (15%)
  Liver dysfunction (abnormal LFTs), treatment related AE, n (%): 9 (8%)
  Mucosal inflammation, treatment related AE, n (%): 4 (3%)
  Nausea, treatment related AE, n (%): 2 (2%)
  Patients with any AE related to apitolisib, n (%): 51 (42%)
  Pneumonitis, treatment related AE, n (%): 4 (3%)
  Pruritus, treatment related AE, n (%): 1 (1%)
  Rash (maculopapular, pruritic, macular, erythematous, generalized), treatment related AE, n (%): 14 (12%)
  Vomiting, treatment related AE, n (%): 1 (1%)
[1]; [5]
  Decreased appetite, treatment related AE, n (%): 42 (35%)
  Diarrhea, treatment related AE, n (%): 60 (50%)
  Dry skin, treatment related AE, n (%): 16 (13%)
  Fatigue, treatment related AE, n (%): 73 (61%)
  Hyperglycemia, treatment related AE, n (%): 9 (8%)
  Liver dysfunction (abnormal LFTs), treatment related AE, n (%): 4 (3%)
  Mucosal inflammation, treatment related AE, n (%): 27 (23%)
  Nausea, treatment related AE, n (%): 48 (40%)
  Patients with any AE related to apitolisib, n (%): 60 (50%)
  Pneumonitis, treatment related AE, n (%): 8 (7%)
  Pruritus, treatment related AE, n (%): 22 (18%)
  Rash (maculopapular, pruritic, macular, erythematous, generalized), treatment related AE, n (%): 47 (39%)
  Vomiting, treatment related AE, n (%): 24 (20%)
[1]; [6]
  Decreased appetite, treatment related AE, n (%): 0
  Diarrhea, treatment related AE, n (%): 0
  Dry skin, treatment related AE, n (%): 0
  Fatigue, treatment related AE, n (%): 0
  Hyperglycemia, treatment related AE, n (%): 2 (2%)
  Liver dysfunction (abnormal LFTs), treatment related AE, n (%): 0
  Mucosal inflammation, treatment related AE, n (%): 0
  Nausea, treatment related AE, n (%): 0
  Patients with any AE related to apitolisib, n (%): 8 (7%)
  Pneumonitis, treatment related AE, n (%): 2 (2%)
  Pruritus, treatment related AE, n (%): 0
  Rash (maculopapular, pruritic, macular, erythematous, generalized), treatment related AE, n (%): 0
  Vomiting, treatment related AE, n (%): 0
[1]; QD, 21/28-day schedule, DLT <33.3%
  maximum tolerated dose (MTD): 50 mg
[1]; QD, 28/28-day schedule, except MPM patients
  recommended phase 2 dose (RP2D): 40 mg
[1]; QD, 28/28 schedule, malignant pleural mesothelioma patients
  recommended dose for MPM: 30 mg
[1]; QD, continuous 28/28 schedule
  maximum administered dose (MAD): 50 mg
[1]; RP2D 40 mg QD
  diarrhea, treatment related ≥G3: 10%
  fatigue, treatment related ≥G3: 4%
  hyperglycemia, treatment related ≥G3: 18%
  liver dysfunction, treatment related ≥G3: 12%
  mucosal inflammation, treatment related ≥G3: 6%
  pneumonitis, treatment related ≥G3: 8%
  rash, treatment related ≥G3: 14%
[1]; all patients, six severe
  pneumonitis cases reported on study: 14
[1]; continuous 28/28 schedule
  MTD: not reached
[1]; human, in vivo, oral
  dose reductions due to diarrhea: 2 n
  dose reductions due to mucosal inflammation: 2 n
  dose reductions due to pneumonitis: 2 n
[1]; in vivo
  rate of severe pneumonitis (grade ≥3): 8%
[1]; stage 1, including 3 severe cases
  patients with pneumonitis outside the DLT window: 8 patients
[2]; mean terminal elimination half-life, patients
  half-life: 11.3 h
[2]; terminal elimination half-life, range, patients
  half-life: 3.26 to 45.4 h
[2]; oral, patients
  time of peak mean plasma concentration after dose: 1 to 2 h
[2]; rabeprazole 20 mg daily for 5 days, 6 patients
  impact of PPI on apitolisib PK: no significant impact
[2]; repeated QD doses
  accumulation: less than 1.2
Advanced solid tumors; 40 mg 28/28
  Median time on study: 2.9 months
  stable disease with tumor regression: 20 patients
  time on study, range: 1-21.2 months
Advanced solid tumors; 40 mg 28/28, 49 RECIST evaluable patients
  PRs: Five
Advanced solid tumors; 14 evaluable patients with PIK3CA mutations, 40 mg 28/28
  PD as best radiological response: 3
Advanced solid tumors; 14 evaluable patients with PIK3CA mutations, 40 mg 28/28, 1 confirmed
  PRs as best radiological response: 3
Advanced solid tumors; MPM
  PR rate in MPM patients: 12%
Advanced solid tumors; MPM, 30 mg 28/28
  Median time on study: 4 months
  time on study, range: 0.5-38.9 months
Advanced solid tumors; MPM, 30 mg 28/28 (8 patients)
  patients on study for more than 6 months: 30%
Advanced solid tumors; RP2D 40 mg QD
  partial response rate: 10.2%
Advanced solid tumors; in vivo
  dose from which anti-tumor activity was apparent: 8 mg
  response rate with enrichment for PIK3CA mutations: 18.8%
  single agent response rate: 10-19%
Advanced solid tumors; one patient, metastatic clear cell ovarian cancer, 40 mg 28/28
  time on apitolisib: 282 days
Advanced solid tumors; one patient, metastatic clear cell ovarian cancer, E545K PIK3CA, 40 mg 28/28
  maximal tumor shrinkage, change from baseline: −48.3%
Advanced solid tumors; stage 1 (3 patients)
  patients continuing on study for over 12 months: 5%
Advanced solid tumors; stage 1, among 56 patients
  partial responses (PR): 4
Advanced solid tumors; stage 1, 32 mg QD 21/28 and 50 mg QD 21/28
  confirmed responses: 2
[3]; 40 mg 28/28
  sustained pAKT inhibition: > 90%
[3]; in vivo
  doses with target modulation: ≥ 16 mg
[3]; platelet-rich plasma, within 4 hours, MTD 50 mg
  suppression of phosphorylated serine-473 AKT levels: ≥ 90%

— publication PMC4876928 (Clinical cancer research : an official journal of the …, 2016)
